# Measurements taken from paper PMC4942345 (Organic & biomolecular chemistry, 2016).
# Where a SMILES comes first, the peptide text is derived from it. [ ]: non-standard residue; d: D form. The star is where a group is joined. Benzoyl(4-SO2NH2) = NS(=O)(=O)c1ccc(C(=O)*)cc1
# Columns and labels:
# [1] = molecular target: T1, hCAI (Homo sapiens, UniProt P00915); format: binding
# How it was run: (§1)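 Excess biotinylated conjugate was loaded onto streptavidin agarose in PBS for 2 h, then washed 3-4 times with PBS and 0.05% PBST. The resin was incubated overnight at 4 °C with hCAII and hCAI, added separately or as a mixture, then washed. It was boiled 10 min at 99 °C in SDS loading buffer with reducing agent and run on SDS-PAGE.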
# [2] = molecular target: T2, hCAII (Homo sapiens, UniProt P00918); format: binding; settings: fluorescence visualization of SDS gel, Fig. 3b and 3c
# How it was run: as §1
# [3] = molecular target: T1, hCAI; experiment: Esterase activity inhibition; format: biochemical
# How it was run: (§2)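 Commercial human CA isozyme at 0.2 μM was run with the inhibitor-peptide conjugate as blocker. The substrate was 50 μM 4-nitrophenyl acetate in Tris buffer (9 mM Tris-HCl, 81 mM NaCl, 10% v/v acetonitrile, 1% v/v DMSO). Nitrophenol formation was followed by absorbance at 400 nm. Each run was done at least in triplicate.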
# [4] = molecular target: T2, hCAII; experiment: Esterase activity inhibition; format: biochemical; settings: from IC50 values
# How it was run: as §2
# [5] = tested on: mixture of hCAIX, hCAXII, hCAVB and hCAII; experiment: Pull-down experiment with a mixture of CA isozymes, SDS-PAGE; format: binding, human; settings: [CA] = 1.00 μM, Fig. 4
# T1 sequence (P00915 whole entry): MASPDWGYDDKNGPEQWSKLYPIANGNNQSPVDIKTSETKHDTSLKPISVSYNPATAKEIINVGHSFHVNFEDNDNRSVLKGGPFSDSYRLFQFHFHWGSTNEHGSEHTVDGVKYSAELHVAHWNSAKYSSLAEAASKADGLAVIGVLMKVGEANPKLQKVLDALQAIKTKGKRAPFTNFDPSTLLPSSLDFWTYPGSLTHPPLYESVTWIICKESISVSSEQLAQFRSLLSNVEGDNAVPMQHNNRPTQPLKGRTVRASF
"pull-down, enzymes tested separately: capturing ability for hCAI ([1]; [hCA] = 0.57 μM, Fig. 3a, compared with 1, 2 and 7)","pull-down with mixture of ZW700-hCAII and CY3-hCAI: binding to hCAI ([1]; fluorescence visualization of SDS gel, Fig. 3b and 3c)","increase of inhibitory activity against hCAI compared to 4-ABS ([3]; from IC50 values, esterase activity) [fold]",specificity in terms of enzymatic inhibitory activity (IC50) ([3]; hCAI versus hCAII and hCAIX),increase of inhibitory activity against hCAII compared to 4-ABS [4],Structure (SMILES),pull-down with mixture of ZW700-hCAII and CY3-hCAI: binding to hCAII [2],pull-down with mixture of CA isozymes: isozyme captured [5]
greatest capturing ability for hCAI,binds strongly,30,good specificity for hCAI,2.6 fold,"CC(C)C[C@@H](NC(=O)[C@H](NC(=O)[C@@H](CC(=O)O)NC(=O)[C@H](NC(=O)[C@@H](CC(=O)O)NC(=O)c1ccc(S(N)(=O)=O)cc1)C(C)C)C(C)C)C(N)=O [Compound 9, 4-CBS-dvdvl] ({Benzoyl(4-SO2NH2)}-[dD][dV][dD][dV][dL]-NH2)",binds strongly,selective capturing of hCAII
–,–,–,–,ca. 17 fold,"CC(C)C[C@@H](NC(=O)[C@@H](CC(=O)O)NC(=O)c1ccc(S(N)(=O)=O)cc1)C(=O)N[C@H](CC(=O)O)C(=O)N[C@H](CC(=O)O)C(=O)N[C@H](Cc1c[nH]c2ccccc12)C(N)=O [Compound 7, 4-CBS-dlddw] ({Benzoyl(4-SO2NH2)}-[dD][dL][dD][dD][dW]-NH2)",significantly increased binding selectively to hCAII,selective capturing of hCAII
